These results are taken from ChEMBL document CHEMBL4325837, “Discovery of novel NO-releasing celastrol derivatives with Hsp90 inhibition and cytotoxic activities” (Eur J Med Chem, 2018).

The source made the active and inactive calls. The rule behind the calls is not given here.

For one series, the system named is MCF7. The series is described as follows: Antiproliferative activity against human MCF7 cells after 48 hrs by MTT assay. The series is classed as functional, cell-based. Particulars: MCF7, 48 h. In outline: (§1)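 MTT assay. Cells were seeded at 5.0 × 10⁴ cells/ml in 100 μL per well and grown 24 h. They were then exposed to a range of concentrations for 48 h. MTT (5 mg/ml) was added for 4 h, the supernatant was removed and DMSO was added. OD was read at 570 nm. Assays were run in triplicate and IC50 is reported as mean ± SD, n = 3.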
In general terms: Tetrazolium assays rely on reduction of a dye to a coloured formazan, in cell work by metabolically active cells.

In series [1] the test system is A549. The series is described as follows: Antiproliferative activity against human A549 cells after 48 hrs by MTT assay. It counts as functional, cell-based. Particulars: A549, 48 h. The method, boiled down: as §1
The test system of the next series is HOS. The series is described as follows: Antiproliferative activity against human HOS cells after 48 hrs by MTT assay. It counts as functional, cell-based. In outline: as §1
For the next series, the system named is HepG2. Description: Antiproliferative activity against human HepG2 cells after 48 hrs by MTT assay. The series is classed as functional, cell-based. Particulars: HepG2, 48 h. In outline: as §1
Series [2] in a line: Drug metabolism in human A549 cells assessed as nitric oxide release at 4 uM measured up to 24 hrs. It counts as ADME, cell-based. Particulars: a549, 24 h. The method, boiled down: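 A549 cells were seeded at 5.0 × 10⁴ cells/ml in 100 μL wells and grown 24 h at 37 °C. Hybrids were added at 4 μM for varying times, with 24 h used for the full set. NO was measured with a Nitrate/Nitrite assay kit against a standard curve, reading OD at 550 nm. Values are the mean of three independent experiments.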

For series [3], the system named is A549. Description: Induction of apoptosis in human A549 cells assessed as viable cells at 1.2 uM after 48 hrs by Annexin V-FITC/propidium iodide staining-based flow cytometric analysis (reference value: 98.5%). The series is classed as functional. Particulars: A549, 48 h, read-out: Activity. On the technique in general: A flow cytometer gives signals particle by particle.

Series [4] concerns A549. Description: Induction of apoptosis in human A549 cells assessed as necrotic cells at 1.2 uM after 48 hrs by Annexin V-FITC/propidium iodide staining-based flow cytometric analysis (reference value: 0.6%). The series is classed as functional.
Series [5] concerns A549. The series is described as follows: Induction of apoptosis in human A549 cells assessed as late apoptotic cells at 1.2 uM after 48 hrs by Annexin V-FITC/propidium iodide staining-based flow cytometric analysis (reference value: 0.4%). The series is classed as functional.
The test system of series [6] is A549. The series is described as follows: Induction of apoptosis in human A549 cells assessed as early apoptotic cells at 1.2 uM after 48 hrs by Annexin V-FITC/propidium iodide staining-based flow cytometric analysis (reference value: 0.5%). It counts as functional.
Series [7] deals with Heat shock protein HSP90 (Homo sapiens) (UniProt P07900+P08238). The series is described as follows: Inhibition of HSP90 in human A549 cells assessed as decrease in Akt phosphorylation at 2.5 uM after 24 hrs by Western blot analysis. The series is classed as cell-based. In general terms: In western blotting, separated proteins are transferred to a membrane and probed.

Take `CC1=C(O)C(=O)C=C2C1=CC=C1[C@@]2(C)CC[C@@]2(C)[C@@H]3C[C@](C)(C(=O)OCCCCCCO[N+](=O)[O-])CC[C@]3(C)CC[C@]12C`: the 50% inhibitory concentration (IC50) (as a rule, the point on the concentration scale where inhibition reaches its midpoint) in the series on MCF7 came out at 3.17 µM; with A549 [1], 3.67 µM; in the series with HOS it was 3.36 µM; with HepG2, 4.71 µM.

On to `NCCCOc1no[n+]([O-])c1S(=O)(=O)c1ccccc1`, for which the IC50 in the series on A549 [1] worked out at 25.5 µM.

Turning to `CC1=C(O)C(=O)C=C2C1=CC=C1[C@@]2(C)CC[C@@]2(C)[C@@H]3C[C@](C)(C(=O)OCCCO[N+](=O)[O-])CC[C@]3(C)CC[C@]12C`, the concentration for half-maximal inhibition (IC50) in the series on MCF7 stood at 2.54 µM; with A549 [1], 3.22 µM; with HOS, 1.37 µM; in the series on HepG2, 1.85 µM. In addition, in series [2], the Drug metabolism result is “Metabolite_Detected”.

With `CC1=C(O)C(=O)C=C2C1=CC=C1[C@@]2(C)CC[C@@]2(C)[C@@H]3C[C@](C)(C(=O)OCC(C)Oc4no[n+]([O-])c4S(=O)(=O)c4ccccc4)CC[C@]3(C)CC[C@]12C` (stereo not given in full), the IC50 turned out to be 2.02 µM in the series with MCF7, 2.07 µM in the series on A549 [1], 3.03 µM in the series with HOS and 2.39 µM with HepG2.

Take `CC1=C(O)C(=O)C=C2C1=CC=C1[C@@]2(C)CC[C@@]2(C)[C@@H]3C[C@](C)(C(=O)O)CC[C@]3(C)CC[C@]12C` [CELASTROL]: in the series on A549 [3], the viability at 1.2 µM was found to be 75.8%. Also, the Activity in the series on A549 [4] turned out to be 5.2%; with A549 [5], 11.2%; in the series on A549 [6], 7.8%. Further, the 50% inhibitory concentration (IC50) with MCF7 is 1.56 µM; with A549 [1], 1.43 to 1.57 µM; in the series with HOS, 0.93 µM; in the series on HepG2, 1.62 µM. In addition, the inhibition result in series [7] was “Active”.

Take `CC1=C(O)C(=O)C=C2C1=CC=C1[C@@]2(C)CC[C@@]2(C)[C@@H]3C[C@](C)(C(=O)OCCCCCO[N+](=O)[O-])CC[C@]3(C)CC[C@]12C`: the concentration for half-maximal inhibition (IC50) in the series with MCF7 is 3.01 µM; in the series on A549 [1], 5.32 µM; in the series on HOS, 2.9 µM; in the series with HepG2, 3.4 µM.

As to `CC1=C(O)C(=O)C=C2C1=CC=C1[C@@]2(C)CC[C@@]2(C)[C@@H]3C[C@](C)(C(=O)NCCOc4no[n+]([O-])c4S(=O)(=O)c4ccccc4)CC[C@]3(C)CC[C@]12C`, the IC50 in the series on MCF7 was 1.52 µM; in the series with A549 [1], 1.08 µM; with HOS it was 1.47 µM; with HepG2, 3.82 µM. In addition, in series [2], the Drug metabolism entry is “Metabolite_Detected”.

For the compound `CC1=C(O)C(=O)C=C2C1=CC=C1[C@@]2(C)CC[C@@]2(C)[C@@H]3C[C@](C)(C(=O)OCCCOc4no[n+]([O-])c4S(=O)(=O)c4ccccc4)CC[C@]3(C)CC[C@]12C`, the IC50 in the series on MCF7 was 2.12 µM; in the series on A549 [1], 2.89 µM; with HOS, 1.87 µM; in the series with HepG2, 4.53 µM.

`CC1=C(O)C(=O)C=C2C1=CC=C1[C@@]2(C)CC[C@@]2(C)[C@@H]3C[C@](C)(C(=O)OCCOc4no[n+]([O-])c4S(=O)(=O)c4ccccc4)CC[C@]3(C)CC[C@]12C`: the concentration for half-maximal inhibition (IC50) in the series with MCF7 was found to be 2.76 µM; in the series with A549 [1], 2.28 µM; with HOS, 1.69 µM; in the series with HepG2 it was 4.75 µM. For the same compound, in series [2], the Drug metabolism result is recorded as “Metabolite_Detected”.

Regarding `CC1=C(O)C(=O)C=C2C1=CC=C1[C@@]2(C)CC[C@@]2(C)[C@@H]3C[C@](C)(C(=O)OCCCCOc4no[n+]([O-])c4S(=O)(=O)c4ccccc4)CC[C@]3(C)CC[C@]12C`, the IC50 in the series with MCF7 was 3.95 µM; with A549 [1] it was 2.46 µM; in the series with HOS it was 2.47 µM; in the series with HepG2, 3.53 µM.

Regarding `CC1=C(O)C(=O)C=C2C1=CC=C1[C@@]2(C)CC[C@@]2(C)[C@@H]3C[C@](C)(C(=O)OCCCCO[N+](=O)[O-])CC[C@]3(C)CC[C@]12C`, the IC50 in the series on MCF7 is 3.82 µM; in the series on A549 [1] it was 4.21 µM; in the series on HOS, 2.43 µM; in the series on HepG2, 6.08 µM. The Drug metabolism result in [2] was “Metabolite_Detected”.

With `CC1=C(O)C(=O)C=C2C1=CC=C1[C@@]2(C)CC[C@@]2(C)[C@@H]3C[C@](C)(C(=O)OCC(C)COc4no[n+]([O-])c4S(=O)(=O)c4ccccc4)CC[C@]3(C)CC[C@]12C` (stereo not given in full), the half-inhibitory concentration (IC50) with MCF7 was found to be 1.49 µM; in the series on A549 [1], 1.11 µM; with HOS, 1.67 µM; in the series on HepG2, 2.39 µM. Further, the Drug metabolism entry in [2] is given as “Metabolite_Detected”.
